Laboratory results as given in ChEMBL document CHEMBL6115035 (J Med Chem, 2025).
Calls of active or inactive are those of the source. The calls are words filed in the database; no cut-off is given here.

Tests used:
VCaP [1] = experiment: Antiproliferative activity against human VCaP cells measured after 5 days by Cell Titer-Glo assay; assay type: functional, cell-based; settings: 120 h
In short: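 Cells were seeded and incubated overnight at 37 °C, 5% CO2. Serial compound dilutions were then added. Viability was read by CellTiter-Glo luminescence after 5 days, and IC50 was obtained by curve fitting.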

VCaP [2] = experiment: Antitumor activity against human VCaP cells xenografted in mouse assessed as reduction in tumor growth at 0.5 to 1.5 mg/kg, ip treated for 27 days; assay type: functional, organism-based; settings: dose 0.5-1.5 mg/kg, time 27.0 day
In short: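 VCaP CRPC cells (5×10^6) were injected […] NSG or CB17SCID mice. Dosing began at tumours of ~200–400 mm3: 0.5 or 1.5 mg/kg i.p. for 27 days. Vehicle was 20% PEG400, 6% Cremophor EL, 74% PBS. Tumours were collected at the end for Western blot.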

[3] = target: Cyclin-dependent kinase 13 (Homo sapiens) (UniProt Q14004); experiment: Binding affinity to CDK13 in human VCaP cells incubated for 4 hrs by streptavidin-biotin pull down assay; assay type: cell-based
In short: (§1)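 VCaP cells were treated with a biotinylated probe for 4 h and lysed in RIPA buffer. Lysate was incubated with streptavidin beads overnight at 4 °C. Beads were washed three times with PBST (0.1% Tween) and eluted in 2X SDS loading buffer. Proteins were separated by SDS-PAGE.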

[4] = target: Cyclin-dependent kinase 12 (Homo sapiens) (UniProt Q9NYV4); experiment: Binding affinity to CDK12 in human VCaP cells incubated for 4 hrs by streptavidin-biotin pull down assay; assay type: cell-based; in short: as §1
VCaP [5] = experiment: Antiproliferative activity against human VCaP cells assessed as irreversible cell growth inhibition pretreated for 6 hrs followed by compound washout and subsequent addition of compound-free medium measured after 5 days by Cell Titer-Glo assay; assay type: functional, cell-based
In short: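 VCaP cells (DMEM GlutaMAX, 10% FBS) were exposed to compound for 6 h. The compound was then removed and cells were grown in compound-free medium for 5 days before the viability read-out.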

CDK7/Cyclin H/MNAT1 = CDK7/Cyclin H/MNAT1 (Homo sapiens, UniProt P50613); experiment: Inhibition of CDK7/cyclin H/MAT1 (unknown origin) by ADP-Glo kinase assay; assay type: protein-complex assay
[6] = target: T1, Cyclin-dependent kinase 5/CDK5 activator 1 (Homo sapiens, UniProt Q00535); experiment: Inhibition of CDK5/p35NCK (unknown origin) by ADP-Glo kinase assay; assay type: protein-complex assay
T1 sequence (Q00535 whole entry): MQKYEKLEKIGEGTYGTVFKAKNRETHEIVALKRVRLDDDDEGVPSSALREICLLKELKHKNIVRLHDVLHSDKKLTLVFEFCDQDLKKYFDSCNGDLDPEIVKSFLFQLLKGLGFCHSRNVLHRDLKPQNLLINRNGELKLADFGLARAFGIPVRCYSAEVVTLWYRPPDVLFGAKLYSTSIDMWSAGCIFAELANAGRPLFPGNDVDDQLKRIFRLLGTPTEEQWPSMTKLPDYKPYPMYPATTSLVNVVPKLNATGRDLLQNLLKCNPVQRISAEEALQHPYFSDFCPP
T1 sequence (Q15078 whole entry, further chain): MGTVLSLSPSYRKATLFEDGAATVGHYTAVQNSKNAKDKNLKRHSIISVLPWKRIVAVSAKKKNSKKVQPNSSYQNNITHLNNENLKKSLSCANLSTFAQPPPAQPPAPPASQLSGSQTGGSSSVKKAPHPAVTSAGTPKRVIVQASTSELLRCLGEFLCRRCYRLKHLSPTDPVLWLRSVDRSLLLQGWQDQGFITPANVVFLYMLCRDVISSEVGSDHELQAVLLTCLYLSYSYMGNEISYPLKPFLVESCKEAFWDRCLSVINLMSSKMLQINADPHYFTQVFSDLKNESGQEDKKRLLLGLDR

CDK6/cyclin D1 = CDK6/cyclin D1 (Homo sapiens, UniProt Q00534); experiment: Inhibition of CDK6/cyclin D1 (unknown origin) by ADP-Glo kinase assay; assay type: protein-complex assay
Sequence of CDK6/cyclin D1 (P24385 whole entry): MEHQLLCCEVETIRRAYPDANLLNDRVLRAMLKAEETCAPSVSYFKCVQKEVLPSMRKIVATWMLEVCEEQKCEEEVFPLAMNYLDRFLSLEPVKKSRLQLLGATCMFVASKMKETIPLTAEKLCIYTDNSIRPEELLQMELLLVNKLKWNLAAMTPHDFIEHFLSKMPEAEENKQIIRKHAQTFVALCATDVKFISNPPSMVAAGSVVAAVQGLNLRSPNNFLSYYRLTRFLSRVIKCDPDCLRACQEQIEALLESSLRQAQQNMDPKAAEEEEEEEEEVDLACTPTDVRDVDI
Sequence of CDK6/cyclin D1 (Q00534 whole entry): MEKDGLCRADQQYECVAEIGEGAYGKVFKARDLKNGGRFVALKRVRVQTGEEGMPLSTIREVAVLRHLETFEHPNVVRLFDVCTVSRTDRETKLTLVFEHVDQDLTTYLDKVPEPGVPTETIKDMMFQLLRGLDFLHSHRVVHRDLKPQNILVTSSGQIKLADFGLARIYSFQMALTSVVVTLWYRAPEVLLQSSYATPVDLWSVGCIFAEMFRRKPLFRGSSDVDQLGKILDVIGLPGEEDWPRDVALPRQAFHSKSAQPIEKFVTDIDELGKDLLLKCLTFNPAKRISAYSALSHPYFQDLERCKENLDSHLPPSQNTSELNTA

CDK9/Cyclin K = CDK9/Cyclin K (Homo sapiens, UniProt P50750); experiment: Inhibition of CDK9/Cyclin K (unknown origin) by ADP-Glo kinase assay; assay type: protein-complex assay
[7] = target: Cyclin-Y/Cyclin-dependent kinase 16 (Homo sapiens, UniProt Q00536); experiment: Inhibition of CDK16/cyclin Y (unknown origin) by ADP-Glo kinase assay; assay type: protein-complex assay
CDK1/Cyclin A = CDK1/Cyclin A (Homo sapiens, UniProt P06493); experiment: Inhibition of CDK1/Cyclin A2 (unknown origin) by ADP-Glo kinase assay; assay type: protein-complex assay
Sequence of CDK1/Cyclin A (P06493 whole entry): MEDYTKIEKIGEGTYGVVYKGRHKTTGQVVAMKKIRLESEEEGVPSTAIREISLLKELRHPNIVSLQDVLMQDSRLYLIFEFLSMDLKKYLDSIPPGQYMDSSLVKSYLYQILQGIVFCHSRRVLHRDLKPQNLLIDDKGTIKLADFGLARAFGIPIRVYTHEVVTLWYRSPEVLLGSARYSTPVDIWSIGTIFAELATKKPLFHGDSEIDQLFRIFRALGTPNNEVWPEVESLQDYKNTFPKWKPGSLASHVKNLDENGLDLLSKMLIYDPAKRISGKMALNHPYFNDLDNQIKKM
Sequence of CDK1/Cyclin A (P20248 whole entry, further chain): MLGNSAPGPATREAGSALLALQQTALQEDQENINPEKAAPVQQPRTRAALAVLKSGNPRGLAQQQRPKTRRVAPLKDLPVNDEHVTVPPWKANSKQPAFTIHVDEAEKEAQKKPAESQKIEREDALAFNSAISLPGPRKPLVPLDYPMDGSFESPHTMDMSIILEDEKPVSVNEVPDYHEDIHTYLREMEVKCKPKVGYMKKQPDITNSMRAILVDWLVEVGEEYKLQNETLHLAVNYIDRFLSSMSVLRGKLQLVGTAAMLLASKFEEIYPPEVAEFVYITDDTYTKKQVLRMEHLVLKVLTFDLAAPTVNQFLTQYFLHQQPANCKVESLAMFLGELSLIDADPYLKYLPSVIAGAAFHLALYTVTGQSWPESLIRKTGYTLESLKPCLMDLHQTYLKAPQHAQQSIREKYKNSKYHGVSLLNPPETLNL
In short: (§2)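 Kinase inhibition was measured by ADP-Glo assay. IC50 values are means of three independent experiments.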

CDK1/Cyclin E = CDK1/Cyclin E (Homo sapiens, UniProt P06493); experiment: Inhibition of CDK1/Cyclin E1 (unknown origin) by ADP-Glo kinase assay; assay type: protein-complex assay; in short: as §2
Sequence of CDK1/Cyclin E (P06493 whole entry): as the sequence (P06493 whole entry) above
Sequence of CDK1/Cyclin E (P24864 whole entry, further chain): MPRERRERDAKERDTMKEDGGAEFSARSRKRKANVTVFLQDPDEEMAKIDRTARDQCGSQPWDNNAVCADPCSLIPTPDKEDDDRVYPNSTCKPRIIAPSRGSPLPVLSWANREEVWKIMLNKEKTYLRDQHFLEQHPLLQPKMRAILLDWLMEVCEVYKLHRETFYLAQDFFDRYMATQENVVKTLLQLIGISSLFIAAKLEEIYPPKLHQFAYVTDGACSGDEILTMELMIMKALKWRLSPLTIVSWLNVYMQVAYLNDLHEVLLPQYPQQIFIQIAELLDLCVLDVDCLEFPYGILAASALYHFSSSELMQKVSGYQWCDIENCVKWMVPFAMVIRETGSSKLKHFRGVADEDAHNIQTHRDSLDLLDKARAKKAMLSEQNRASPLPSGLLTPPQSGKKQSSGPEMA

[8] = target: Cyclin-C/Cyclin-dependent kinase 19 (Homo sapiens, UniProt Q9BWU1); experiment: Inhibition of CDK19/Cyclin C (unknown origin) by ADP-Glo kinase assay; assay type: protein-complex assay
Sequence of Cyclin-C/Cyclin-dependent kinase 19 (Q9BWU1 whole entry): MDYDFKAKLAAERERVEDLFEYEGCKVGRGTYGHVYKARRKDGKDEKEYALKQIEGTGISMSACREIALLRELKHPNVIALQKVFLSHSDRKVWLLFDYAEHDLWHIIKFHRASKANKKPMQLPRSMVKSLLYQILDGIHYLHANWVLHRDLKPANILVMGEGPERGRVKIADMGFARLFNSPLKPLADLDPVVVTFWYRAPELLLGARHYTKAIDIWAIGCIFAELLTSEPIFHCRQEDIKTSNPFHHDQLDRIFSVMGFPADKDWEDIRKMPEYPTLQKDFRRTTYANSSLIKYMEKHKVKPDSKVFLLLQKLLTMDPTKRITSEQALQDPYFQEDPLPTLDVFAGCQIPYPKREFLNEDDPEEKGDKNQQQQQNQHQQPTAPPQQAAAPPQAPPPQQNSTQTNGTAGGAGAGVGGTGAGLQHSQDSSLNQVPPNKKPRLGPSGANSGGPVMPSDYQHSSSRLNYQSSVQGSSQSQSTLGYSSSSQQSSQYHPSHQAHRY
Sequence of Cyclin-C/Cyclin-dependent kinase 19 (P24863 whole entry, further chain): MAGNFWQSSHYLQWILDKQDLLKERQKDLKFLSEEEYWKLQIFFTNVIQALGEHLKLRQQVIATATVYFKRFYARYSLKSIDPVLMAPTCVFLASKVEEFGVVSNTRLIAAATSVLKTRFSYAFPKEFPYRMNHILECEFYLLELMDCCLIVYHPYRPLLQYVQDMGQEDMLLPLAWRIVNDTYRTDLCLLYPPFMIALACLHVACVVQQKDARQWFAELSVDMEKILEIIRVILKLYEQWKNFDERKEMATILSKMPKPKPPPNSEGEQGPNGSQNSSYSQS

[9] = target: Cyclin-dependent kinase 4/cyclin D1 (Homo sapiens, UniProt P11802); experiment: Inhibition of CDK4/Cyclin D1 (unknown origin) by ADP-Glo kinase assay; assay type: protein-complex assay
Sequence of Cyclin-dependent kinase 4/cyclin D1 (P11802 whole entry): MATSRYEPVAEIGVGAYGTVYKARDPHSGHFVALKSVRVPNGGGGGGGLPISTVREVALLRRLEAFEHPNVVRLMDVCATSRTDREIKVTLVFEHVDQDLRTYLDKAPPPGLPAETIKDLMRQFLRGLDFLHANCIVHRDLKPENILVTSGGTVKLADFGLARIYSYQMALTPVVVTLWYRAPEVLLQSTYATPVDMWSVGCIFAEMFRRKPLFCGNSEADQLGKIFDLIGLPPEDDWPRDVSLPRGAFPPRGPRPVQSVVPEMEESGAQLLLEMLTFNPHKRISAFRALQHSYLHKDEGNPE
Sequence of Cyclin-dependent kinase 4/cyclin D1 (P24385 whole entry, further chain): as the sequence (P24385 whole entry) above

CDK9/cyclin T1 = CDK9/cyclin T1 (Homo sapiens, UniProt P50750); experiment: Inhibition of CDK9/Cyclin T1 (unknown origin) by ADP-Glo kinase assay; assay type: protein-complex assay
VCaP [10] = experiment: Downregulation of RAD51 expression in human VCaP cells at 10 to 300 nM pretreated for 2 hrs followed by compound washout measured after 12 hrs by Western blot analysis; assay type: functional, cell-based; settings: dose 10-300 nM
[11] = target: T1, Cyclin-dependent kinase 5/CDK5 activator 1; experiment: Inhibition of CDK5/p25NCK (unknown origin) by ADP-Glo kinase assay; assay type: protein-complex assay
CDK8/Cyclin C = CDK8/Cyclin C (Homo sapiens, UniProt P49336); experiment: Inhibition of CDK8/Cyclin C (unknown origin) by ADP-Glo kinase assay; assay type: protein-complex assay
Sequence of CDK8/Cyclin C (P49336 whole entry): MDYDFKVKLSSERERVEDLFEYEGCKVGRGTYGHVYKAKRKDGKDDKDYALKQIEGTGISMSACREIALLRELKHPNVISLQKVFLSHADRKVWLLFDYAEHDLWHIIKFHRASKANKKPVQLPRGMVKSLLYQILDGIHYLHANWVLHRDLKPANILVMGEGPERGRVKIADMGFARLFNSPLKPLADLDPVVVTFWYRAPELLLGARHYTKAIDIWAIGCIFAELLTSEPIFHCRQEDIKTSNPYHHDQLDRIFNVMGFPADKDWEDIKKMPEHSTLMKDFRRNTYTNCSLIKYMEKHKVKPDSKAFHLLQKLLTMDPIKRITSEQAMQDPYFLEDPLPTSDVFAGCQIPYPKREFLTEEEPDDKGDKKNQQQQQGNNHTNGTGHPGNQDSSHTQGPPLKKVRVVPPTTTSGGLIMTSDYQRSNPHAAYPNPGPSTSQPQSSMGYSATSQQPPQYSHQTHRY
Sequence of CDK8/Cyclin C (P24863 whole entry, further chain): as the sequence (P24863 whole entry, further chain) above

VCaP [12] = experiment: Upregulation of c-PARP expression in human VCaP cells at 10 to 300 nM pretreated for 2 hrs followed by compound washout measured after 12 hrs by Western blot analysis; assay type: functional, cell-based; settings: dose 10-300 nM
In short: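 VCaP cells were grown in DMEM GlutaMAX with 10% FBS and P/S. After treatment they were washed with cold PBS and lysed in RIPA with protease inhibitors. Equal protein was run on 4–12% Bis-Tris SDS-PAGE, transferred to nitrocellulose, and probed for cleaved PARP with α-tubulin as loading control. Detection used HRP secondary antibodies.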

Work on C=CC(=O)Nc1cc(N(C(=O)NCc2ccccc2)[C@H]2CC[C@H](Nc3ccc(C#N)cn3)CC2)ccc1N1CCN(C)[C@@H](C)C1 yielded an IC50 (VCaP [1]) of 0.0043 µM.
With Cn1ncc(Cl)c1-c1cc(C(=O)N[C@H](CN)Cc2ccc(F)c(F)c2)oc1Cl the Activity (VCaP [2]) was “Active”.
C=CC(=O)Nc1cc(N(C(=O)NCc2ccccc2)[C@H]2CC[C@H](Nc3ccc(C#N)cn3)CC2)ccc1N1C[C@H]2C[C@@H]1CN2C showed an IC50 (VCaP [1]) of 0.0763 µM.
In the case of C=CC(=O)Nc1cc(N(C(=O)NCc2ccccc2)[C@H]2CC[C@H](Nc3ccc(C#N)cn3)CC2)ccc1N1CCC(N(C)C(=O)CCOCCOCCOCCOCCNC(=O)CCCC[C@@H]2SC[C@@H]3NC(=O)N[C@@H]32)CC1, the Activity [3] is reported as “Active” and the Activity [4] is reported as “Active”.
For Cn1cc(-n2cnc3c(NCc4nc5cc(Cl)c(Cl)cc5[nH]4)nc(N4CCOCC4)nc32)cn1, the inhibition (VCaP [5]) was “inactive”.
Work on Cn1cc(-c2ccc(N(C(=O)NCc3ccccc3)[C@H]3CC[C@H](Nc4ccc(C#N)cn4)CC3)cc2)ccc1=O yielded an IC50 (CDK7/Cyclin H/MNAT1) of 0.679 µM, an IC50 [6] of 5.07 µM and an IC50 (CDK6/cyclin D1) of 8.79 µM. For the same compound, the IC50 (CDK9/Cyclin K) was 0.716 µM, the IC50 [7] was > 10 µM and the IC50 (CDK1/Cyclin A) was > 10 µM. For the same compound, the IC50 (CDK1/Cyclin E) was > 10 µM, the IC50 [8] was > 10 µM and the IC50 [9] was 5.28 µM. For the same compound, the IC50 (CDK9/cyclin T1) was 0.515 µM, the Activity (VCaP [10]) was “inactive” and the IC50 [11] was 4.86 µM. The IC50 (CDK8/Cyclin C) was > 10 µM and the Activity (VCaP [12]) was “inactive”.
